Results as given in ChEMBL document CHEMBL2380222, “Arylsulfonamide pyrimidines as VLA-4 antagonists” (Bioorg Med Chem Lett, 2013).

Assays:
[1] = Oral bioavailability in Sprague-Dawley rat; assay type: ADME, organism-based; conditions: in vivo
[2] = Plasma concentration in po dosed Sprague-Dawley rat after 12 hrs; assay type: ADME, organism-based
[3] = AUC in po dosed Sprague-Dawley rat; assay type: ADME, organism-based; conditions: plasma
[4] = AUC in iv dosed Sprague-Dawley rat; assay type: ADME, organism-based; conditions: plasma
[5] = Inhibition of VLA-4 (unknown origin) binding to VCAM-1 in human Jurkat TM cells after 30 mins by fibronectin mediated cell adhesion assay; assay type: cell-based
Procedure, shortened: (§1)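 Calcein-labelled Jurkat TM cells (10^5/well) in Hepes 20 mM, NaCl 140 mM, CaCl2 1 mM, MgCl2 1 mM, 0.3% BSA with activating anti-α4 TS2/16. Cells were preincubated 30 min on wet ice with anti-α5 (5 µg/ml) and a compound dose–response, then bound 35 min at 37 °C, 5% CO2 to human plasma fibronectin-coated wells. Wells were washed 3× and read by fluorescence to give IC50.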

Mus musculus [6] = test: Inhibition of Eos influx in Black/6 mouse acute pulmonary cellular influx model at 3 mg/kg, po bid administered 1hr prior and 12 hrs post ova/alum challenge on day 28 and 29 relative to vehicle-treated control; assay type: functional
Procedure, shortened: (§2)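 Female Black/6 mice were sensitized i.p. with ova/alum on day 1, boosted on day 14, and challenged with aerosolized ova on days 28 and 29. Compound was given by oral gavage (5 ml/kg) twice daily on days 28–29, 1 h before and 12 h after challenge. BAL was collected on day 30, 48 h after the first challenge. Eosinophil influx was reported as % inhibition against vehicle or against PS/2 (anti-α4, 10 mg/kg iv, 2 h before first challenge).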

Mus musculus [7] = test: Inhibition of Eos influx in Black/6 mouse acute pulmonary cellular influx model at 3 mg/kg, po bid administered 1hr prior and 12 hrs post ova/alum challenge on day 28 and 29 relative to PS/2; assay type: functional; procedure, shortened: as §2
Mus musculus [8] = test: Inhibition of Eos influx in Black/6 mouse acute pulmonary cellular influx model at 10 mg/kg, po bid administered 1hr prior and 12 hrs post ova/alum challenge on day 28 and 29 relative to vehicle-treated control; assay type: functional; procedure, shortened: as §2
Mus musculus [9] = test: Inhibition of Eos influx in Black/6 mouse acute pulmonary cellular influx model at 10 mg/kg, po bid administered 1hr prior and 12 hrs post ova/alum challenge on day 28 and 29 relative to alpha4 antibody PS/2; assay type: functional; procedure, shortened: as §2
[10] = Inhibition of VLA-4 in mouse serum binding to VCAM-1 in human Jurkat TM cells after 30 mins by fibronectin mediated cell adhesion assay; assay type: cell-based; conditions: 0.5 h
[11] = Inhibition of VLA-4 in rat serum binding to VCAM-1 in human Jurkat TM cells after 30 mins by fibronectin mediated cell adhesion assay; assay type: cell-based; conditions: 0.5 h
Procedure, shortened: (§3)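 Cells were preincubated 30 min on wet ice with anti-α5 (5 µg/ml) and a compound dose–response, then allowed to bind 35 min at 37 °C, 5% CO2 to human plasma fibronectin-coated wells. Wells were washed 3× and read by fluorescence to give IC50.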

[12] = Inhibition of VLA-4 in human serum binding to VCAM-1 in human Jurkat TM cells after 30 mins by fibronectin mediated cell adhesion assay; assay type: cell-based; conditions: 0.5 h; procedure, shortened: as §3
[13] = Inhibition of VLA-4 binding to VCAM-1 in human Jurkat TM cells after 30 mins by fibronectin mediated cell adhesion assay using BSA; assay type: cell-based; procedure, shortened: as §1

SMILES | bioavailability [1] [%] | concentration at 12 h [2] [ng/mL] | AUC [3] [ng·h/mL] | AUC [4] [ng·h/mL] | IC50 [5] [nM] | further results
CCN(CC)c1ncc(N(CC)S(=O)(=O)c2ccc(F)cc2F)c(N[C@@H](Cc2ccc(OC(=O)N3CCCC3)cc2)C(=O)O)n1 | 34 | 50 | 28000 | 83000 | 9 | 
CCN(CC)c1ncc(N(CC)S(=O)(=O)c2ccc(F)cc2)c(N[C@@H](Cc2ccc(OC(=O)N3CCC3)cc2)C(=O)O)n1 | 16 | 10 | 6000 | 34000 | 2 | 
CCN(CC)c1ncc(N(CC)S(=O)(=O)c2ccc(F)cc2)c(N[C@@H](Cc2ccc(OC(=O)N3CCCC3)cc2)C(=O)O)n1 | 46 | 180 | 51000 | 111000 | 1 | 
CCN(CC)c1ncc(N(CC)S(=O)(=O)c2ccc(F)c(F)c2)c(N[C@@H](Cc2ccc(OC(=O)N(C)C)cc2)C(=O)O)n1 | 24 | 8 | 4200 | 17000 | 4 | 
Cc1ccc(S(=O)(=O)N(C)c2cncnc2N[C@@H](Cc2ccc(OC(=O)N(C)C)cc2)C(=O)O)cc1 |  |  |  |  | 2 | 
CCN(CC)c1ncc(N(C)S(=O)(=O)c2ccc(Cl)cc2)c(N[C@@H](Cc2ccc(OC(=O)N3CCCC3)cc2)C(=O)O)n1 | 33 | 330 | 51000 | 153000 | 19 | 
CCN(CC)c1ncc(N(C)S(=O)(=O)c2ccc(F)cc2)c(N[C@@H](Cc2ccc(OC(=O)N(C)C)cc2)C(=O)O)n1 | 74 | 120 | 20000 | 27000 | 2 | inhibition in vivo at 3 mg/kg (Mus musculus [6]): 3%; inhibition in vivo at 3 mg/kg (Mus musculus [7]): 5%; inhibition in vivo at 10 mg/kg (Mus musculus [8]): 45%; inhibition in vivo at 10 mg/kg (Mus musculus [9]): 80%; IC50 [10]: 6 nM; IC50 [11]: 280 nM; IC50 [12]: 45 nM; IC50 [13]: 2 nM
CCN(CC)c1ncc(N(C(C)C)S(=O)(=O)c2ccc(F)c(F)c2)c(N[C@@H](Cc2ccc(OC(=O)N(C)C)cc2)C(=O)O)n1 |  |  |  |  | 7 | 
CCN(CC)c1ncc(N(C(C)C)S(=O)(=O)c2ccc(Cl)cc2)c(N[C@@H](Cc2ccc(OC(=O)N(C)C)cc2)C(=O)O)n1 |  |  |  |  | 4 | 
CN(C)C(=O)Oc1ccc(C[C@H](NC(=O)[C@H]2N(S(=O)(=O)c3cnn(C)c3)CSC2(C)C)C(=O)O)cc1 |  |  |  |  | 2 | 
